Results as given in ChEMBL document CHEMBL3627614, “Structure-based design, synthesis, X-ray studies, and biological evaluation of novel HIV-1 protease inhibitors containing isophthalamide-derived P2-ligands” (Bioorg Med Chem Lett, 2015).

Columns and labels:
[1] = system: Human immunodeficiency virus 1; assay: Antiviral activity against HIV-1 LAI infected in MT-2 cells measured after 7 days by MTT assay; assay type: functional, organism-based; settings: Human immunodeficiency virus 1, LAI, MT2, 168 h
[2] = biological target: Protease (Human immunodeficiency virus 1, UniProt Q9YQ12); assay: Inhibition of HIV-1 protease by fluorometric assay
Outline: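 Run by a previously published protease assay protocol, with inhibitory potency reported as the inhibition constant Ki.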

Chain of Protease (Q9YQ12 whole entry): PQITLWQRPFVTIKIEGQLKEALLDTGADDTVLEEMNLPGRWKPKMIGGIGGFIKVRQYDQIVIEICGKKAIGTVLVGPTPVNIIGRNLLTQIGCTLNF

Structure (SMILES) | Ki [2] [nM] | IC50 [1] [nM]
COc1ccc(S(=O)(=O)N(CC(C)C)C[C@@H](O)[C@H](Cc2ccccc2)NC(=O)c2cccc(C(=O)N3CCOCC3)c2)cc1 | 0.42 | 25
Cc1coc(CN(C)C(=O)c2cccc(C(=O)N[C@@H](Cc3ccccc3)[C@H](O)CN(CC(C)C)S(=O)(=O)c3ccc(CO)cc3)c2)n1 | 0.63 | –
COC[C@H]1C[C@H](O)CN1C(=O)c1cccc(C(=O)N[C@@H](Cc2ccccc2)[C@H](O)CN(CC(C)C)S(=O)(=O)c2ccc(OC)cc2)c1 | 0.27 | 389
COc1ccc(S(=O)(=O)N(CC(C)C)C[C@@H](O)[C@H](Cc2ccccc2)NC(=O)c2cccc(C(=O)N(C)Cc3nc(C)oc3C)c2)cc1 | 0.17 | 14
COC[C@H]1C[C@@H](O)CN1C(=O)c1cccc(C(=O)N[C@@H](Cc2ccccc2)[C@H](O)CN(CC(C)C)S(=O)(=O)c2ccc(OC)cc2)c1 | 0.27 | 190
COC[C@@H]1C[C@@H](O)CN1C(=O)c1cccc(C(=O)N[C@@H](Cc2ccccc2)[C@H](O)CN(CC(C)C)S(=O)(=O)c2ccc(OC)cc2)c1 | 2.85 | 178
COc1ccc(S(=O)(=O)N(CC(C)C)C[C@@H](O)[C@H](Cc2ccccc2)NC(=O)c2cc(C)cc(C(=O)N(C)Cc3nc(C)oc3C)c2)cc1 | 0.21 | 31
COC[C@@H]1C[C@H](O)CN1C(=O)c1cccc(C(=O)N[C@@H](Cc2ccccc2)[C@H](O)CN(CC(C)C)S(=O)(=O)c2ccc(OC)cc2)c1 | 1.5 | > 1000

More lines, main results first:

Ki [2] [nM] | Structure (SMILES) | IC50 [1] [nM]
158 | CCCN(C)C(=O)c1cc(NC)cc(C(=O)N[C@@H](Cc2ccccc2)[C@H](O)CN(CC(C)C)S(=O)(=O)c2ccc(OC)cc2)c1 | –
25.1 | CCCNC(=O)c1cccc(C(=O)N[C@@H](Cc2ccccc2)[C@H](O)CN(CC(C)C)S(=O)(=O)c2ccc(OC)cc2)c1 | –
12.4 | CCCN(CCC)C(=O)c1cccc(C(=O)N[C@@H](Cc2ccccc2)[C@H](O)CN(CC(C)C)S(=O)(=O)c2ccc(OC)cc2)c1 | > 1000
20.4 | CCCN(C)C(=O)c1cc(OC)cc(C(=O)N[C@@H](Cc2ccccc2)[C@H](O)CN(CC(C)C)S(=O)(=O)c2ccc(OC)cc2)c1 | –
0.54 | COc1ccc(S(=O)(=O)N(CC(C)C)C[C@@H](O)[C@H](Cc2ccccc2)NC(=O)c2cccc(C(=O)N3CCN(C)CC3)c2)cc1 | 45
5.1 | CCCN(C)C(=O)c1cccc(C(=O)N[C@@H](Cc2ccccc2)[C@H](O)CN(CC(C)C)S(=O)(=O)c2ccc(OC)cc2)c1 | –
0.31 | COCc1coc(CN(C)C(=O)c2cccc(C(=O)N[C@@H](Cc3ccccc3)[C@H](O)CN(CC(C)C)S(=O)(=O)c3ccc(OC)cc3)c2)n1 | 25
